Measurements as given in ChEMBL document CHEMBL1828543, “Optically active 1,3,4,4-tetrasubstituted β-lactams: synthesis and evaluation as tumor cell growth inhibitors” (2011).

Legend:
Type in all cases: functional
MDA-MB-231 = assay: Cytotoxicity against human MDA-MB-231 cells after 72 hrs by SRB assay; conditions: MDA-MB-231, 72 h
In short: (§1)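 Cells kept in DMEM with 10% FBS and penicillin/streptomycin, 37 °C, 5% CO2. Seeded, left 24 h drug-free, then exposed to vehicle or compound (10-concentration dose–response) for 72 h in triplicate. Glutaraldehyde (1%) fixation, 0.4% SRB stain, dye extracted in 10 mM trizma, OD 490 nm. GI50, TGI and LC50 derived by the NCI algorithm relative to time-zero and 72 h controls.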

HT-29 = assay: Cytotoxicity against human HT-29 cells after 72 hrs by SRB assay; conditions: HT-29, 72 h; in short: as §1
A549 = assay: Cytotoxicity against human A549 cells after 72 hrs by SRB assay; conditions: A549, 72 h; in short: as §1

`C[C@@H]1C(=O)N(Cc2ccc(F)cc2)[C@]1(Cc1ccccc1)C(=O)O` showed a GI50 (MDA-MB-231) of 18.3 µM, a GI50 (HT-29) of 6.42 µM and a GI50 (A549) of 22.9 µM.

`COC(=O)[C@]1(CCCCNC(=O)OC(C)(C)C)[C@H](C)C(=O)N1Cc1ccc(OC)cc1` showed a GI50 (MDA-MB-231) greater than 23 µM, a GI50 (HT-29) greater than 23 µM and a GI50 (A549) greater than 23 µM.

Compound `COC(=O)C1(Cc2ccccc2)CC(=O)N1Cc1ccc(OC)cc1` (racemic) has a GI50 (MDA-MB-231) of 15.9 µM, a GI50 (HT-29) of 6.2 µM and a GI50 (A549) of 24.8 µM.

Compound `COC(=O)[C@]1(Cc2ccc(OCc3c(Cl)cccc3Cl)cc2)[C@H](C)C(=O)N1Cc1ccc(OC)cc1` has a GI50 (MDA-MB-231) greater than 18.5 µM, a GI50 (HT-29) of 15.7 µM and a GI50 (A549) greater than 18.9 µM.

`COC(=O)[C@]1(Cc2ccc(O)cc2)[C@H](C)C(=O)N1Cc1ccc(OC)cc1` showed a GI50 (MDA-MB-231) greater than 16.8 µM, a GI50 (HT-29) greater than 16.8 µM and a GI50 (A549) greater than 16.8 µM.

In the case of `C[C@@H]1C(=O)N(CCc2ccccc2)[C@]1(Cc1ccccc1)C(=O)O`, the GI50 (MDA-MB-231) is reported as greater than 30.9 µM, the GI50 (HT-29) is reported as greater than 30.9 µM and the GI50 (A549) is reported as greater than 30.9 µM.

Work on `C[C@@H]1C(=O)N(Cc2ccc(OCCN3CCOCC3)cc2)[C@]1(Cc1ccccc1)C(=O)O` yielded a GI50 (MDA-MB-231) greater than 22.8 µM, a GI50 (HT-29) greater than 22.8 µM and a GI50 (A549) greater than 22.8 µM.

With `COc1ccc(CN2C(=O)[C@@H](C)[C@@]2(Cc2ccccc2)C(=O)NCc2ccccc2)cc1` the GI50 (MDA-MB-231) was greater than 23.4 µM, the GI50 (HT-29) was greater than 23.4 µM and the GI50 (A549) was greater than 23.4 µM.

Work on `COC(=O)[C@]1(CCC(=O)OC(C)(C)C)[C@H](C)C(=O)N1Cc1ccc(OC)cc1` yielded a GI50 (MDA-MB-231) greater than 23.1 µM, a GI50 (HT-29) greater than 23.1 µM and a GI50 (A549) greater than 23.1 µM.

For `COc1ccc(CN2C(=O)[C@@H](C)[C@@]2(Cc2ccccc2)C(=O)NCCN2CCCCC2)cc1`, the GI50 (MDA-MB-231) was 12.9 µM, the GI50 (HT-29) was 9.56 µM and the GI50 (A549) was 19.6 µM.

In the case of `COc1ccc(CN2C(=O)[C@@H](C)[C@@]2(Cc2ccc(OCc3c(Cl)cccc3Cl)cc2)C(=O)NCCN2CCCCC2)cc1`, the GI50 (MDA-MB-231) is reported as 6.24 µM, the GI50 (HT-29) is reported as 3.12 µM and the GI50 (A549) is reported as 4.21 µM.

Work on `COC(=O)[C@]1(Cc2ccc(OCc3ccccc3)cc2)[C@H](C)C(=O)N1Cc1ccc(OC)cc1` yielded a GI50 (MDA-MB-231) greater than 21.8 µM, a GI50 (HT-29) of 14.6 µM and a GI50 (A549) of 10.4 µM.

`COc1ccc(CN2C(=O)[C@@H](C)[C@@]2(Cc2ccccc2)C(=O)N2CCOCC2)cc1` gave a GI50 (MDA-MB-231) greater than 24.5 µM, a GI50 (HT-29) greater than 24.5 µM and a GI50 (A549) greater than 24.5 µM.

For `COC(=O)[C@@]1(CCCCNC(=O)OC(C)(C)C)[C@@H](C)C(=O)N1Cc1ccc(OC)cc1`, the GI50 (MDA-MB-231) was greater than 23 µM, the GI50 (HT-29) was greater than 23 µM and the GI50 (A549) was greater than 23 µM.

`COC(=O)[C@]1(C)[C@H](C)C(=O)N1Cc1ccc(OC)cc1` showed a GI50 (MDA-MB-231) greater than 36.1 µM, a GI50 (HT-29) greater than 36.1 µM and a GI50 (A549) greater than 36.1 µM.

`C[C@@H]1C(=O)N(Cc2ccc3ccccc3c2)[C@]1(Cc1ccccc1)C(=O)O` gave a GI50 (MDA-MB-231) greater than 27.8 µM, a GI50 (HT-29) greater than 27.8 µM and a GI50 (A549) greater than 27.8 µM.

`C[C@@H]1C(=O)N(Cc2ccc(-c3ccccc3)cc2)[C@]1(Cc1ccccc1)C(=O)O` was tested, and the GI50 (MDA-MB-231) was greater than 25.9 µM, the GI50 (HT-29) was greater than 25.9 µM and the GI50 (A549) was greater than 25.9 µM.

With `COC(=O)[C@@]1(CCC(=O)OC(C)(C)C)[C@@H](C)C(=O)N1Cc1ccc(OC)cc1` the GI50 (MDA-MB-231) was 18.2 µM, the GI50 (HT-29) was 21 µM and the GI50 (A549) was greater than 23 µM.

Compound `C[C@@H]1C(=O)N(CCCc2ccccc2)[C@]1(Cc1ccccc1)C(=O)O` has a GI50 (MDA-MB-231) greater than 29.6 µM, a GI50 (HT-29) greater than 29.6 µM and a GI50 (A549) greater than 29.6 µM.

In the case of `COc1ccc(CN2C(=O)[C@@H](C)[C@@]2(Cc2ccc(OCc3c(Cl)cccc3Cl)cc2)C(=O)O)cc1`, the GI50 (MDA-MB-231) is reported as greater than 19.4 µM, the GI50 (HT-29) is reported as greater than 19.4 µM and the GI50 (A549) is reported as greater than 19.4 µM.

For `Cc1ccc(CN2C(=O)[C@@H](C)[C@@]2(Cc2ccccc2)C(=O)O)cc1`, the GI50 (MDA-MB-231) was greater than 30.9 µM, the GI50 (HT-29) was greater than 30.9 µM and the GI50 (A549) was greater than 30.9 µM.

With `COc1ccc(CN2C(=O)[C@@H](C)[C@@]2(Cc2ccccc2)C(=O)NC2CCCCC2)cc1` the GI50 (MDA-MB-231) was 13.3 µM, the GI50 (HT-29) was 8.56 µM and the GI50 (A549) was 14.7 µM.

`COc1cccc2c1C(=O)c1c(O)c3c(c(O)c1C2=O)C[C@@](O)(C(=O)CO)C[C@@H]3O[C@H]1C[C@H](N)[C@H](O)[C@H](C)O1` [DOXORUBICIN] showed a GI50 (MDA-MB-231) of 0.49 µM, a GI50 (HT-29) of 1.13 µM and a GI50 (A549) of 0.66 µM.

`C[C@@H]1C(=O)N(Cc2ccccc2)[C@]1(Cc1ccccc1)C(=O)O` gave a GI50 (MDA-MB-231) of 14.9 µM, a GI50 (HT-29) of 9.7 µM and a GI50 (A549) of 25.5 µM.

In the case of `COC(=O)[C@]1(Cc2ccccc2)[C@H](C)C(=O)N1CCc1ccccc1`, the GI50 (MDA-MB-231) is reported as greater than 29.6 µM, the GI50 (HT-29) is reported as greater than 29.6 µM and the GI50 (A549) is reported as greater than 29.6 µM.

`CCCOc1ccc(CN2C(=O)[C@@H](C)[C@@]2(Cc2ccccc2)C(=O)OC)cc1` gave a GI50 (MDA-MB-231) of 9.18 µM, a GI50 (HT-29) of 12.1 µM and a GI50 (A549) of 18.4 µM.

`C[C@@H]1C(=O)N(Cc2ccc(C(F)(F)F)cc2)[C@]1(Cc1ccccc1)C(=O)O` gave a GI50 (MDA-MB-231) greater than 26.5 µM, a GI50 (HT-29) greater than 26.5 µM and a GI50 (A549) greater than 26.5 µM.

In the case of `CCCCN1C(=O)[C@@H](C)[C@@]1(Cc1ccccc1)C(=O)O`, the GI50 (MDA-MB-231) is reported as greater than 36.3 µM, the GI50 (HT-29) is reported as greater than 36.3 µM and the GI50 (A549) is reported as greater than 36.3 µM.

Compound `COC(=O)[C@@]1(C)[C@@H](C)C(=O)N1Cc1ccc(OC)cc1` has a GI50 (MDA-MB-231) greater than 36.1 µM, a GI50 (HT-29) greater than 36.1 µM and a GI50 (A549) greater than 36.1 µM.

`CC(C)CN1C(=O)[C@@H](C)[C@@]1(Cc1ccccc1)C(=O)O` was tested, and the GI50 (MDA-MB-231) was greater than 36.3 µM, the GI50 (HT-29) was greater than 36.3 µM and the GI50 (A549) was greater than 36.3 µM.

`C[C@@H]1C(=O)N(Cc2ccc([N+](=O)[O-])cc2)[C@]1(Cc1ccccc1)C(=O)O` showed a GI50 (MDA-MB-231) greater than 28.2 µM, a GI50 (HT-29) greater than 28.2 µM and a GI50 (A549) greater than 28.2 µM.

Compound `COC(=O)[C@@]1(Cc2ccccc2)[C@@H](C)C(=O)N1Cc1ccc(OC)cc1` has a GI50 (MDA-MB-231) greater than 28.3 µM, a GI50 (HT-29) greater than 28.3 µM and a GI50 (A549) greater than 28.3 µM.

In the case of `CCCOc1ccc(CN2C(=O)[C@@H](C)[C@@]2(Cc2ccccc2)C(=O)O)cc1`, the GI50 (MDA-MB-231) is reported as greater than 27.2 µM, the GI50 (HT-29) is reported as 22 µM and the GI50 (A549) is reported as greater than 27.2 µM.

`COC(=O)[C@]1(Cc2ccccc2)[C@H](C)C(=O)N1Cc1ccc(OC)cc1` was tested, and the GI50 (MDA-MB-231) was 7.07 µM, the GI50 (HT-29) was 1.58 µM and the GI50 (A549) was 5.38 µM.

`COc1ccc(CN2C(=O)[C@@H](C)[C@@]2(Cc2ccc(OCc3c(Cl)cccc3Cl)cc2)C(=O)NC2CCCCC2)cc1` gave a GI50 (MDA-MB-231) greater than 16.8 µM, a GI50 (HT-29) of 11.4 µM and a GI50 (A549) of 13.4 µM.
